Results on 31 sequences are retold here after the array DNA melting data of Ke et al. (doi:10.1101/2024.01.08.574731).

Series [1] in a line: folding enthalpy; higher = less favourable; fluorescence melt of hairpins on a sequencing array, two-state fit. To be noted: sodium 0.088 M. In short, it runs like this: (§1)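 Melting temperature and folding enthalpy were obtained by bootstrapped two-state fitting. Fits used Cy3 fluorescence of library hairpins with annealed Cy3 and quencher oligos on a sequenced MiSeq flow cell, imaged in 50 mM Na-HEPES pH 8.0, 25 mM NaCl in 2.5 °C steps up to 60 °C and normalised to pre-quench Cy3 and control constructs. Four replicates were combined by inverse-variance weighting, and fitted temperatures were raised by 9.35 °C to match UV melts.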

The nature of series [2]: melting temperature; fluorescence melt of hairpins on a sequencing array, two-state fit, raised by 9.35 °C to match UV melts. The following applies: sodium 0.088 M. The method in brief: as §1

For the sequence GCATCGTCGAAAGACTGC (((..(((....)))))), in series [1], the folding enthalpy is -15.8 kcal/mol. For the same sequence, the Tm in series [2] was 36.8 °C.
With GCGATACTTCGC ((((....)))), in series [1], the folding enthalpy is -25.9 kcal/mol. The Tm in series [2] amounted to 52.7 °C.
Take AAGGAGAAATCCTT (((((....))))): the folding enthalpy in series [1] is -8.61 kcal/mol. Further, the Tm in series [2] was 27.3 °C.
Take GATCCCGCCGGGGATC ((((((....)))))): in series [1], the folding enthalpy was -37.7 kcal/mol. Also, the Tm in series [2] worked out at 63.1 °C.
The corresponding values for GATCAATCTATTGATC ((((((....)))))) are -43.2 kcal/mol and 49.8 °C.
With GTGTATTCGAAAGAACAC (((..(((....)))))), the folding enthalpy in series [1] was -19.1 kcal/mol. Moreover, the Tm in series [2] was found to be 32.8 °C.
As to GCGTACACGAAAGTGCGC (((..(((....)))))), the folding enthalpy in series [1] is -26.4 kcal/mol. Also, the Tm in series [2] was 52.8 °C.
On to CGGACGGAAACGTATCCG ((((((....)))..))), for which the folding enthalpy in series [1] was -17.5 kcal/mol. In addition, the Tm in series [2] came out at 36.7 °C.
Take GGTGTTACGAAAGTAACC (((..(((....)))))): the folding enthalpy in series [1] was -13.8 kcal/mol. Further, the Tm in series [2] came out at 45.2 °C.
The corresponding values for GATCAGATTTCTGATC ((((((....)))))) are -41 kcal/mol and 52.9 °C.
The corresponding values for GATCCCTTGCGGGATC ((((((....)))))) are -39.6 kcal/mol and 60.7 °C.
Turning to GGCATGGCGAAAGCCGCC (((..(((....)))))), the folding enthalpy in series [1] was -16 kcal/mol. The Tm in series [2] was 59.4 °C.
The corresponding values for GCCGGCGGAAACGCCGAC (.(((((....))))).) are -10.3 kcal/mol and 59.4 °C.
In the same order, the values of GATCAGAATACTGATC ((((((....)))))) are -39.2 kcal/mol and 47.4 °C.
Turning to CGGCACGGAAACGTTCCG (((.(((....))).))), the folding enthalpy in series [1] was -24.5 kcal/mol. Also, the Tm in series [2] came to 47.9 °C.
For GCATGTTCGAAAGAATGC (((..(((....)))))), in series [1], the folding enthalpy was -24 kcal/mol. Further, the Tm in series [2] is 30.8 °C.
Turning to GATCCGTGCGCGGATC ((((((....)))))), in series [1], the folding enthalpy was -48.4 kcal/mol. The Tm in series [2] was 65 °C.
Consider GCTACCGGAAACGATAGC ((((.((....)).)))), for which, in series [1], the folding enthalpy is -31.6 kcal/mol. Further, the Tm in series [2] was found to be 43.7 °C.
In the same order, the values of GTAGGGACGAAAGTCTAC (((..(((....)))))) are -12 kcal/mol and 30 °C.
In the case of GCCGTGTCGAAAGACGGC (((..(((....)))))), the folding enthalpy in series [1] is -31.4 kcal/mol. In series [2], the Tm is 58.9 °C.
The corresponding values for GAAGGCGAAAGCCTATTC ((((((....)))..))) are -8.36 kcal/mol and 32.1 °C.
The corresponding values for GCACCGCGAAAGCCGGGC ((.(.((....)).).)) are -20.6 kcal/mol and 54.5 °C.
Consider GATCTTACGAAAGATC ((((((....)))))), for which, in series [1], the folding enthalpy is -26.4 kcal/mol. In series [2], the Tm was determined as 39.4 °C.
For the sequence CGAAACGGAAACGTATCG (((.(((....))).))), the folding enthalpy in series [1] is -30.8 kcal/mol. In addition, the Tm in series [2] came out at 42.6 °C.
Take GCCCGGCGAAAGCCGCGC ((.((((....)))).)): the folding enthalpy in series [1] was -17.4 kcal/mol. Further, the Tm in series [2] came out at 60.1 °C.
With GAGAGAGGAAACCCTCTC (((((.(....).))))), in series [1], the folding enthalpy was -20.2 kcal/mol. Besides, the Tm in series [2] turned out to be 42.5 °C.
Consider GATCATGAGATGATC ((((((...)))))), for which the folding enthalpy in series [1] was -32.5 kcal/mol. Further, the Tm in series [2] was 43.4 °C.
With GATCCTGTTGAGGATC ((((((....)))))), the folding enthalpy in series [1] is -33.9 kcal/mol. Besides, the Tm in series [2] was 53.2 °C.
GTAAGTCGAAAGACTAC (((.(((....)))))): the folding enthalpy in series [1] was -16.9 kcal/mol. Moreover, in series [2], the Tm worked out at 39.5 °C.
Consider GGAACGGGAAACCGTCCC ((.((((....)))).)), for which the folding enthalpy in series [1] is -18.5 kcal/mol. For the same sequence, the Tm in series [2] is 48.2 °C.
The corresponding values for CGAAGACGGAAACGTTCG (((..(((....)))))) are -13.8 kcal/mol and 39 °C.
